Tests used:
Nociceptin receptor [1] = target: T1, Nociceptin receptor (Homo sapiens, UniProt P41146); assay: Agonist activity on nociceptin-induced maximal [35S]GTP-gamma-S binding to ORL1 expressed in CHO cells; type: functional, cell-based
How it was run: (§1)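 [35S]GTPγS binding in membrane fractions from CHO cells stably expressing human ORL1. Antagonism: IC50 against nociceptin-stimulated binding. Agonism: EC50 relative to maximal binding produced by nociceptin. Means of three independent determinations, each in duplicate.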

[2] = target: Kappa-type opioid receptor (Homo sapiens, UniProt P41145); assay: Displacement of [3H]U-69593 from cloned human kappa opioid receptor expressed in CHO cells; type: cell-based
How it was run: (§2)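 Radioligand displacement using membrane fractions of CHO cells stably expressing cloned human receptors. IC50 reported as mean of three independent determinations, each in duplicate.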

Mu-type opioid receptor = Mu-type opioid receptor (Homo sapiens, UniProt P35372); assay: Displacement of [3H]diprenorphin from cloned human mu opioid receptor expressed in CHO cells; type: cell-based; how it was run: as §2
Nociceptin receptor [3] = target: T1, Nociceptin receptor; assay: Antagonist activity on nociceptin-induced [35S]GTP-gamma-S binding to ORL1 expressed in CHO cells; type: functional, cell-based; how it was run: as §1
Nociceptin receptor [4] = target: T1, Nociceptin receptor; assay: Displacement of [125I]Tyr-nociceptin from cloned human ORL1 expressed in CHO cells; type: cell-based; how it was run: as §2
[5] = target: Delta-type opioid receptor (Homo sapiens, UniProt P41143); assay: Displacement of [3H]naltrindole from cloned human delta opioid receptor expressed in CHO cells; type: cell-based; how it was run: as §2
Mus musculus = assay: Antagonist activity as % reversal against the reduction in locomotor activity produced by an ORL1 agonist in CD1 mice at 10 mg/kg, sc; type: functional; set-up: scale not given: the % may be the effect or the level left; settings: route subcutaneous
How it was run: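 Mice given test agent 10 mg/kg sc against an ORL1 agonist that reduces locomotor activity. Activity counted over 60 min. Value is % reversal of the agonist response, mean ± SEM, n = 7–8 per group.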

Rattus norvegicus = assay: Brain level in rat after administration of 10 mg/kg, sc; type: ADME, organism-based; set-up: dose 10 mg/kg, route subcutaneous; settings: in vivo
How it was run: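 Rats dosed 10 mg/kg sc. Plasma and brain collected 1 h after dosing and drug concentration measured, n = 3 per group. Plasma in nM, brain in nmol/g brain.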

[6] = Distribution coefficient (LogD) between octanol and buffer; type: physicochemical

T1 sequence (P41146 whole entry): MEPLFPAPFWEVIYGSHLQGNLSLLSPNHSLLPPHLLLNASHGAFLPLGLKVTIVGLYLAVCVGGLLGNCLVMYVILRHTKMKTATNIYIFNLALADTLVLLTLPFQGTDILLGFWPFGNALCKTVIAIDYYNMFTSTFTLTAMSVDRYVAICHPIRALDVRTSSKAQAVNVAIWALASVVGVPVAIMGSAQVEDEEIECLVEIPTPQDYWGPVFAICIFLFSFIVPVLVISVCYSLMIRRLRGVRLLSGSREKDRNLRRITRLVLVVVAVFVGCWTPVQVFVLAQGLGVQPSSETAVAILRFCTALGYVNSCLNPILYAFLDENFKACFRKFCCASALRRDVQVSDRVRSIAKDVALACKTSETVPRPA
Sequence of Delta-type opioid receptor (P41143 whole entry): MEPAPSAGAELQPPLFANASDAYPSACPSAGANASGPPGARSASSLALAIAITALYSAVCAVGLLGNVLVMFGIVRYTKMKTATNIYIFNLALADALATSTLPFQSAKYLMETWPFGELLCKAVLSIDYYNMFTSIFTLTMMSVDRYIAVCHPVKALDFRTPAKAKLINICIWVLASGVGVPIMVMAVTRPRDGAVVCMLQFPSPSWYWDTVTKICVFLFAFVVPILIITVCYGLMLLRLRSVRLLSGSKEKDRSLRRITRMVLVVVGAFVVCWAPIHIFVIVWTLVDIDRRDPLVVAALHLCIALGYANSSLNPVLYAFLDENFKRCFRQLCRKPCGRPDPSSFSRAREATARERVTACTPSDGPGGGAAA
Sequence of Mu-type opioid receptor (P35372 whole entry): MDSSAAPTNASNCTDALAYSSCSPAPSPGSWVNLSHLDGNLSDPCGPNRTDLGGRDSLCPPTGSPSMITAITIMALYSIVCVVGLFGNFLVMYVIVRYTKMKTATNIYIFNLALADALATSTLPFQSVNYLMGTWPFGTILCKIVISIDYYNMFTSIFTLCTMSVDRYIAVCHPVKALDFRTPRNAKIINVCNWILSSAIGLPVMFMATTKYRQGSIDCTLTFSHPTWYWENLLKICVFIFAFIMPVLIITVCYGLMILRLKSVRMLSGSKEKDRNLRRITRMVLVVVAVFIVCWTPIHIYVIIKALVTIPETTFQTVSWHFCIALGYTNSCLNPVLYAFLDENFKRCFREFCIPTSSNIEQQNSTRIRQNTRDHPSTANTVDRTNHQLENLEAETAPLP
Sequence of Kappa-type opioid receptor (P41145 whole entry): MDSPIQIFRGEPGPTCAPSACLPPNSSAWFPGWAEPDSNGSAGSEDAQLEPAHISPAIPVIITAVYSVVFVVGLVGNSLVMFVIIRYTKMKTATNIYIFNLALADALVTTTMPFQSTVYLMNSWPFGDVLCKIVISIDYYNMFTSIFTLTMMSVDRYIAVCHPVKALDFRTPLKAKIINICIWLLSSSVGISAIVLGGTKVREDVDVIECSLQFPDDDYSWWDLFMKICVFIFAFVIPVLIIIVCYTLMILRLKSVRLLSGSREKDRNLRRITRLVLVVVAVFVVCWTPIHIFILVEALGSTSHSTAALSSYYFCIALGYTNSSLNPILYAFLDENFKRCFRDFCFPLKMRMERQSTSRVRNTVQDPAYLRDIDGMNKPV

| Compound | IC50 (Nociceptin receptor [4]) [nM] | further results |
| --- | --- | --- |
| O=C(NCCCN1CCC2(CCc3ccccc32)CC1)[C@@H](O)Cc1ccccc1 | 12 | EC50 (Nociceptin receptor [1]): > 10000 nM; IC50 [2]: 6900 nM; IC50 (Mu-type opioid receptor): > 10000 nM; IC50 (Nociceptin receptor [3]): 7.5 nM; IC50 [5]: > 10000 nM |
| O=C(Cc1ccccc1)C(=O)NCCCN1CCC2(CCc3ccccc32)CC1 | > 1000 | – |
| O=C(NCCCN1CCC2(CCc3ccccc32)CC1)C(O)(c1ccccc1)C1CCCCC1 (configuration not stated) | > 1000 | – |
| O=C(NCCCN1CCC2(CCc3ccccc32)CC1)[C@@H]1CCCN1C(=O)c1ccccc1 | > 1000 | – |
| O=C(NCCCN1CCC2(CCc3ccccc32)CC1)c1ncccc1C(O)c1ccccc1 (configuration not stated) | > 1000 | – |
| CC(NC(=O)c1ccccc1)C(=O)NCCCN1CCC2(CCc3ccccc32)CC1 (configuration not stated) | > 1000 | – |
| O=C(NCCCN1CCC2(CCc3ccccc32)CC1)C1CC1c1ccccc1 (configuration not stated) | > 1000 | – |
| O=C(CCc1ccccc1)NCCCN1CCC2(CCc3ccccc32)CC1 | 730 | – |
| O=C(NCCCN1CCC2(CCc3ccccc32)CC1)c1ccccc1C(O)c1ccccc1 (configuration not stated) | 580 | – |
| O=C(NCCCN1CCC2(CCc3ccccc32)CC1)c1ccccc1OCc1ccccc1 | 83 | EC50 (Nociceptin receptor [1]): > 10000 nM; IC50 [2]: 2300 nM; IC50 (Mu-type opioid receptor): > 10000 nM; IC50 (Nociceptin receptor [3]): 110 nM; IC50 [5]: > 10000 nM |
| O=C(CSc1nc2ccccc2s1)NCCCN1CCC2(CCc3ccccc32)CC1 | 290 | – |
| O=C(NCCCN1CCC2(CCc3ccccc32)CC1)C1CCCCC1C(=O)Nc1ccccc1 (configuration not stated) | > 1000 | – |
| CC1=Cc2ccccc2C1C(=O)NCCCN1CCC2(CCc3ccccc32)CC1 (configuration not stated) | > 1000 | – |
| O=C(NCCCN1CCC2(CC1)OCc1ccccc12)[C@H]1CCCN1Cc1ccccc1 | 0.27 | EC50 (Nociceptin receptor [1]): > 1000 nM; IC50 [2]: 2500 nM; Activity (Mus musculus): 88%; IC50 (Mu-type opioid receptor): 6700 nM; IC50 (Nociceptin receptor [3]): 0.15 nM; Activity (Rattus norvegicus): 4.37 nM/g; IC50 [5]: > 10000 nM |
| O=C(NCCCN1CCC2(CCc3ccccc32)CC1)C1(c2ccccc2)CCCC1 | > 1000 | – |
| O=C(CSc1ccccc1)NCCCN1CCC2(CCc3ccccc32)CC1 | 170 | – |
| O=C(NCCCN1CCC2(CCc3ccccc32)CC1)C(Cc1ccccc1)c1ccccc1 (configuration not stated) | > 1000 | – |
| O=C(CC1Cc2ccccc2C1)NCCCN1CCC2(CCc3ccccc32)CC1 | > 1000 | – |
| O=C(Cc1cccc(Oc2ccccc2)c1)NCCCN1CCC2(CCc3ccccc32)CC1 | 340 | – |
| O=C(NCCCN1CCC2(CCc3ccccc32)CC1)C(=O)c1cnn(-c2ccccc2)c1C(F)(F)F | > 1000 | – |
| O=C(CCc1c[nH]c2ccccc12)NCCCN1CCC2(CCc3ccccc32)CC1 | 360 | – |
| O=C(/C=C/c1c[nH]c2ccccc12)NCCCN1CCC2(CCc3ccccc32)CC1 | > 1000 | – |
| CC(C)(Oc1ccc(Cl)cc1)C(=O)NCCCN1CCC2(CCc3ccccc32)CC1 | 870 | – |

| Compound | IC50 (Nociceptin receptor [4]) [nM] | further results |
| --- | --- | --- |
| O=C(NCCCN1CCC2(CCc3ccccc32)CC1)[C@H]1CCC(=O)N1Cc1ccccc1 | 50 | – |
| O=C(NCCCN1CCC2(CCc3ccccc32)CC1)c1ccccc1Nc1ccccc1 | 230 | – |
| O=C(NCCCN1CCC2(CCc3ccccc32)CC1)[C@H]1CCCN1Cc1ccccc1 | 0.22 | EC50 (Nociceptin receptor [1]): > 1000 nM; IC50 [2]: 950 nM; IC50 (Mu-type opioid receptor): 4300 nM; logD [6]: 2.7; IC50 (Nociceptin receptor [3]): 0.12 nM; IC50 [5]: > 10000 nM |
| O=C(NCCCN1CCC2(CCc3ccccc32)CC1)c1ncccc1-c1ccccc1 | > 1000 | – |
| C[C@@H](O)[C@H](NC(=O)c1ccccc1)C(=O)NCCCN1CCC2(CCc3ccccc32)CC1 | > 1000 | – |
| O=C(NCCCN1CCC2(CCc3ccccc32)CC1)c1ccccc1Cc1ccccc1 | 21 | – |
| O=C(NCCCN1CCC2(CCc3ccccc32)CC1)c1ccc(-c2ccc(Cl)cc2)o1 | > 1000 | – |
| Cc1ccc(C(=O)/C=C/C(=O)NCCCN2CCC3(CCc4ccccc43)CC2)cc1 | > 1000 | – |
| O=C(NCCCN1CCC2(CCc3ccccc32)CC1)c1ncccc1Oc1ccccc1 | > 1000 | – |
| O=C(NCCCN1CCC2(CCc3ccccc32)CC1)C1Cc2ccccc2C1 | > 1000 | – |
| CC(Oc1ccc(Cl)cc1Cl)C(=O)NCCCN1CCC2(CCc3ccccc32)CC1 (configuration not stated) | > 1000 | – |
| O=C(NCCCN1CCC2(CCc3ccccc32)CC1)c1ccccc1Oc1ccccc1 | 8.2 | EC50 (Nociceptin receptor [1]): > 10000 nM; IC50 [2]: 9600 nM; IC50 (Mu-type opioid receptor): > 10000 nM; IC50 (Nociceptin receptor [3]): 4 nM; IC50 [5]: > 10000 nM |
| O=C(N[C@H]1CCCC[C@H]1C(=O)NCCCN1CCC2(CCc3ccccc32)CC1)c1ccccc1 | > 1000 | – |
| O=C(NCCCN1CCC2(CCc3ccccc32)CC1)[C@H]1COC(=O)N1Cc1ccccc1 | 24 | – |
| O=C(NCCCN1CCC2(CCc3ccccc32)CC1)C1CCN(c2ncccn2)CC1 | > 1000 | – |
| O=C(NCCCN1CCC2(CCc3ccccc32)CC1)C1(c2ccccc2)CCCCC1 | 630 | – |
| O=C(Cc1ccc2c(c1)OCO2)C(=O)NCCCN1CCC2(CCc3ccccc32)CC1 | > 1000 | – |
| O=C(NCCCN1CCC2(CCc3ccccc32)CC1)C(=O)c1c[nH]c2ccccc12 | 330 | – |
| O=C(NCCCN1CCC2(CCc3ccccc32)CC1)C1CCc2ccccc2C1 (configuration not stated) | > 1000 | – |
| O=C(NCCCN1CCC2(CCc3ccccc32)CC1)c1cccc(Oc2ccccc2)c1 | > 1000 | – |
| O=C(Cc1ccccc1)NCCCN1CCC2(CCc3ccccc32)CC1 | > 1000 | – |
| CC(=O)N/C(=C\c1ccccc1)C(=O)NCCCN1CCC2(CCc3ccccc32)CC1 | > 1000 | – |
| O=C(NCCCN1CCC2(CCc3ccccc32)CC1)C1Cc2ccccc21 (configuration not stated) | > 1000 | – |

| Compound | IC50 (Nociceptin receptor [4]) [nM] | further results |
| --- | --- | --- |
| COC(C(=O)NCCCN1CCC2(CCc3ccccc32)CC1)c1ccccc1 (configuration not stated) | > 1000 | – |
| O=C(NCCCN1CCC2(CCc3ccccc32)CC1)c1cccc2c1Cc1ccccc1-2 | > 1000 | – |
| O=C(NCCCN1CCC2(CCc3ccccc32)CC1)c1cc(=O)c2ccccc2o1 | > 1000 | – |
| O=C(NCCCN1CCC2(CCc3ccccc32)CC1)[C@@H]1CCCN1Cc1ccccc1 | 47 | EC50 (Nociceptin receptor [1]): > 10000 nM; IC50 [2]: 7900 nM; IC50 (Mu-type opioid receptor): > 10000 nM; IC50 (Nociceptin receptor [3]): 42 nM; IC50 [5]: > 10000 nM |
| O=C(Cc1ccc2ccccc2c1)NCCCN1CCC2(CCc3ccccc32)CC1 | > 1000 | – |
| O=C1CC(C(=O)NCCCN2CCC3(CCc4ccccc43)CC2)c2ccccc21 (configuration not stated) | > 1000 | – |
| O=C(Cc1cccc2ccccc12)NCCCN1CCC2(CCc3ccccc32)CC1 | > 1000 | – |
| O=C(NCCCN1CCC2(CCc3ccccc32)CC1)[C@H](O)Cc1ccccc1 | > 1000 | – |
| CN(CC(=O)NCCCN1CCC2(CCc3ccccc32)CC1)C(=O)c1ccccc1 | > 1000 | – |
| O=C(NCCCN1CCC2(CCc3ccccc32)CC1)[C@H]1COCN1C(=O)OCc1ccccc1 | 131 | – |
| COc1ccc2c(c1)CC(CC(=O)NCCCN1CCC3(CCc4ccccc43)CC1)C2=O (configuration not stated) | > 1000 | – |
| O=C1N[C@@H](Cc2ccccc2)[C@@H](C(=O)NCCCN2CCC3(CCc4ccccc43)CC2)O1 | 30 | – |
| Cc1onc(-c2ccccc2)c1C(=O)NCCCN1CCC2(CCc3ccccc32)CC1 | > 1000 | – |
| CC(C)(C)OC(=O)NC1(C(=O)NCCCN2CCC3(CCc4ccccc43)CC2)CCCCC1 | > 1000 | – |
| CC(C)(C)C(Cc1ccccc1)C(=O)NCCCN1CCC2(CCc3ccccc32)CC1 (configuration not stated) | > 1000 | – |
| CC(Oc1ccccc1)C(=O)NCCCN1CCC2(CCc3ccccc32)CC1 (configuration not stated) | 900 | – |
| O=C(N[C@H]1CCCC[C@@H]1C(=O)NCCCN1CCC2(CCc3ccccc32)CC1)c1ccccc1 | > 1000 | – |
| O=C(NCCCN1CCC2(CCc3ccccc32)CC1)c1ccccc1-c1ccccc1 | 10 | EC50 (Nociceptin receptor [1]): > 10000 nM; IC50 [2]: 3700 nM; IC50 (Mu-type opioid receptor): > 10000 nM; logD [6]: 3.1; IC50 (Nociceptin receptor [3]): 8.3 nM; IC50 [5]: > 10000 nM |
| O=C(/C=C/c1ccccc1)NCCCN1CCC2(CCc3ccccc32)CC1 | 540 | – |
| O=C(CCCc1ccccc1)NCCCN1CCC2(CCc3ccccc32)CC1 | 350 | – |
| O=C(NCCCN1CCC2(CCc3ccccc32)CC1)C1Cc2ccccc2N1c1ccccc1 (configuration not stated) | > 1000 | – |
| COc1ccccc1/C=C\C(=O)NCCCN1CCC2(CCc3ccccc32)CC1 | > 1000 | – |

Reference: ChEMBL document CHEMBL1149384, “Identification of a novel spiropiperidine opioid receptor-like 1 antagonist class by a focused library approach featuring 3D-pharmacophore similarity” (J Med Chem, 2006)
